DENV2 CPE rescue = inhibitors of DENV2 cytopathic effect; DENV2-infected cells, cytopathic effect rescue, plate reader; CPE inhibition, % at 9.99 µM; hit rate 1.7% among 350,000; AID 651640; in the data active = CPE inhibition above about 20%, passing the limit was not always enough; inconclusive = no clear call, values can overlap the other calls; tested in BHK-21 cells;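 note: 0% = median of neutral control wells and 100% = median of positive control wells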
CaV13 ICDI inh = Disruptors of the CACNA1D IQ motif to Ca2+-dependent inactivation inhibitor domain association, primary screening, Förster resonance energy transfer in intact living …; HEK cells, CFP/YFP FRET ICDI-IQ, plate reader, 10 min; percent FRET-ratio fall versus neutral wells; inhibition, % at 12.3 µM; hit rate 0.098% among 340,000; AID 743397;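 active = mean replicate inhibition of at least 30% and at least 1% of replicates passing that level; inconclusive = only one of the two criteria is met; inactive = neither criterion is met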;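 note: 0% = median of the neutral control wells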
Xi reactivation = X-chromosome reactivation activator; XiGFP mouse fibroblasts, % GFP-positive cells imaging, 3 d; cells co-treated with 5-aza-dC sensitizer; scaled so ellipticine positive control = 100%; activation, % at 7.58 µM; hit rate 0.055% among 360,000;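 active = mean normalized replicate activation at least 10% and every replicate at or above 10%; inconclusive = only one of the two criteria met; inactive = mean below 10% and not all replicates reach 10%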;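 note: 0% = median of on-plate neutral control wells and 100% = ellipticine 6 µM median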
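System: 68-5-11 XiGFP fibroblast line | Buffer or medium: DMEM containing 5-aza-dC | Compound: Single point | Times: Compounds 3 days, fix/stain 15 min at room temperature | Benchmarks: Positive control ellipticine, 6 µM final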
FN deposition inh = fibronectin deposition inhibition; AH1F fibroblasts, Alexa488-fibronectin deposition fluorescence, overnight; inhibition, % at 12.6 µM; hit rate 0.086% among 350,000; AID 743247;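 active = mean inhibition across replicates of 30% or more, regardless of how many single replicates reach that level; inconclusive = mean under 30% yet at least half of replicates reach 30%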;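 note: positive control wells lacked labelled fibronectin entirely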
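Schedule: 1 h cell adhesion before compound, then overnight fibronectin incubation; test system: AH1F fibroblast monolayer depositing Alexa488-labelled fibronectin into matrix; quantity: 10000 AH1F cells per well; probe or stimulus: fluorescent fibronectin at 24 nM final; signal: fluorescence, ex 485 nm, em 525 nm; evaluation: percent inhibition as loss of matrix-bound fibronectin fluorescence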
CASP6 VEID inh = caspase-6 (human) enzyme inhibition; P55212; purified caspase-6, Z-VEID-R110 cleavage fluorescence; inhibition, % at 12.5 µM; hit rate 0.53% among 350,000; AID 686996;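 active = mean inhibition across replicates at least about 35%, with every replicate also reaching that limit, limit read from the data; inconclusive = only one of the two criteria met; inactive = neither criterion met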;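 note: 0% = median of neutral control wells and 100% = no fluorescence left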
Target sequence (P55212 24-179 limits assumed): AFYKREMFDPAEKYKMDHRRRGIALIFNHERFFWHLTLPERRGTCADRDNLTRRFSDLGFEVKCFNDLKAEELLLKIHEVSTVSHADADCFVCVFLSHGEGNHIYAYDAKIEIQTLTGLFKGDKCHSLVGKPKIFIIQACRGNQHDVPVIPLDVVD
Target sequence (P55212 194-293 limits assumed): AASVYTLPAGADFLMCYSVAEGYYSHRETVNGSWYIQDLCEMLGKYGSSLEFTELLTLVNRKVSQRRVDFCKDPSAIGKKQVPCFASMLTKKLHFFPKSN
* = called active by the depositor; ? = inconclusive; · = no result given. This is a sample that favours compounds with a hit; in the whole collection about 2% have one here.

SMILES | DENV2 CPE rescue | CaV13 ICDI inh | Xi reactivation | FN deposition inh | CASP6 VEID inh
CCC(=O)NC(NC(=S)Nc1ccccc1Br)C(Cl)(Cl)Cl (stereo not drawn) | -3 | -3 | 0 | 5 | 59*
O=C(O)CN1C(=O)/C(=C\c2cc(Br)ccc2OCc2ccccc2Cl)SC1=S | 5 | -17 | 0 | -2 | 76*
C(=C\c1ccc(C2[C@H]3CNC[C@@H]2N3Cc2ccccn2)cc1)/c1ccccc1 (stereo partly drawn) | 0 | · | 0 | 0 | 50*
CCC(C)NC(=O)C1CCN(S(=O)(=O)c2ccc3nc4c(c(C(=O)O)c3c2)CCCCC4)CC1 (stereo not drawn) | -5 | -5 | 0 | -6 | 0
O=C(Nc1ccccc1F)N[C@H]1CC[C@H](CCNC(=O)C2CCC2)O[C@@H]1CO | 20 | · | 0 | · | 1
C[C@@H]1CCCCO[C@H](CN(C)C(=O)Cc2ccccc2)[C@@H](C)CN([C@@H](C)CO)C(=O)c2cc(NC(=O)Nc3ccc(C(F)(F)F)cc3)ccc2O1 | ? | · | 0 | · | -2
O=C(c1ccccc1)N1C[C@H]2[C@@H](c3ccccc31)[C@H](CO)N2S(=O)(=O)c1ccccc1 | 14 | · | 0 | · | 3
O=C(c1cc(C2CC2)on1)N1CCCC(N2CCN(c3cccc(C(F)(F)F)c3)CC2)C1 (stereo not drawn) | 30* | -10 | 0 | 2 | 1
Cc1ccc(NC(=O)C2CCCCC2)cc1C | 70* | -5 | 0 | -2 | -2
COc1ccc2c3c([nH]c2c1)[C@@H](CO)N(C(=O)C1CCOCC1)CC31CN(C)C1 | 90* | · | 0 | · | ·
C[C@H](NC(=O)C[C@H]1CC[C@H]2[C@@H](COC[C@@H](O)CN2C(=O)Nc2ccccc2)O1)c1ccccc1 | -14 | · | 1 | -7 | -2
COc1ccc(NC(=O)COc2cccc3c2CCNC3=O)cc1 | -4 | -6 | 0 | 2 | 3
O=C(O)C1CSC(c2coc3ccccc3c2=O)N1 (stereo not drawn) | -6 | -3 | 1 | -12 | 4
CC(=O)Nc1ccc(C(=O)CCl)cc1 | 27* | · | · | · | 0
CC(=O)CSc1ccc(-c2nc3ccccc3[nH]2)cn1 | -10 | -2 | 0 | -9 | 0
C=C[C@@H](COC(C)=O)N(C(=O)OC(C)(C)C)S(=O)(=O)c1ccc(Br)cc1 | 0 | · | · | · | 1
COc1ccc(NC(=O)Nc2ccc3c(c2)C(=O)N([C@H](C)CO)C[C@H](C)[C@@H](CN(C)C(=O)Cc2ccccc2)OCCCC[C@H](C)O3)cc1 | 58* | · | 0 | · | 3
C=C1[C@H](C)CN[C@H]1CCO | ? | -3 | 0 | -3 | 43*
C[C@H](CO)N1C[C@H](C)[C@H](CN(C)Cc2ccc(C(=O)Nc3ccccc3N)cc2)Oc2ccc(NC(=O)Cc3cn(C)c4ccccc34)cc2C1=O | -10 | · | · | · | 6
Cc1ccc(C(C)C)c(OCCNC(=O)c2ccccc2O)c1 | 45* | -10 | 0 | 5 | -1
OC(COc1ccc(Cl)cc1Cl)Cn1ccnc1 (stereo not drawn) | 42* | -3 | 0 | 1 | -3
COC(=O)[C@]12CCCCC=C1N(Cc1ccc(Cl)cc1Cl)C(=O)[C@H](CC(=O)NCC13CC4CC(CC(C4)C1)C3)C2 | -4 | -5 | 0 | 7 | -3
COc1cc(Nc2ccn3nc(-c4ccccc4Cl)cc3n2)cc(OC)c1OC | 30* | -4 | 0 | -5 | 1
Cn1nc(C(=O)NNC(=O)c2cccc(Cl)c2)c2ccccc2c1=O | 67* | -14 | 0 | -4 | -1
COc1ccc(O)c(/C=N/NC(=O)CCC(=O)Nc2ccc(C)cc2)c1 | 1 | -20 | 0 | 4 | 0
SMILES | DENV2 CPE rescue | CaV13 ICDI inh | Xi reactivation | FN deposition inh | CASP6 VEID inh
O=C(Nc1ccc(F)cc1)N1CC(=O)N2[C@H](CO)[C@@H](c3ccc(-c4ccc(F)cc4)cc3)[C@@H]2C1 | 6 | · | 0 | · | -2
COc1ccc(NC(=O)N(C)C[C@H]2Oc3c(NS(=O)(=O)c4cn(C)cn4)cccc3C(=O)N([C@@H](C)CO)C[C@@H]2C)cc1 | 26* | · | 1 | · | -1
C[C@@H]1CN([C@H](C)CO)C(=O)Cc2cc(NS(=O)(=O)c3cn(C)cn3)ccc2O[C@@H]1CN(C)S(C)(=O)=O | -1 | · | 0 | · | 7
COc1ccc(-c2cc3c(=O)n(CC(=O)NCCCN4CCN(Cc5ccccc5)CC4)ncn3n2)cc1 | 18 | -4 | 0 | -4 | 40*
CN(C)c1ccc2c(c1)[C@@H]1C[C@@H](CC(=O)N3CCOCC3)O[C@@H](CO)[C@@H]1O2 | 10 | · | 0 | -6 | 55*
C[C@@H]1CN([C@@H](C)CO)C(=O)c2cc(C3=CCCC3)cnc2O[C@H]1CN(C)Cc1cccnc1 | 1 | · | 0 | -11 | 4
COc1ccc(S(=O)(=O)Nc2ccc3c(c2)C(=O)N([C@@H](C)CO)C[C@H](C)[C@@H](CN(C)C(=O)Nc2ccccc2)OCCCC[C@@H](C)O3)cc1 | -3 | · | 0 | 7 | ·
O=C(Nc1ccc2c(c1)[C@H]1C[C@H](CC(=O)N3CCCCC3)O[C@H](CO)[C@H]1O2)Nc1ccccc1F | 3 | · | 0 | -21 | 2
CC(C)(C)OC(=O)C[C@H]1C/C=C\C[C@@H](CC(=O)N[C@@H](CO)Cc2ccccc2)C(=O)NC[C@H](c2ccccc2)OC1=O | 58* | -6 | 0 | -7 | 0
COCC(=O)N1CC(=O)N2[C@H](CO)[C@H](c3ccc(C#CCc4ccccc4)cc3)[C@@H]2C1 | -16 | · | 0 | · | -1
Cc1ccc(SC(=O)c2c(C)noc2-c2cc(C)on2)cc1 | 41* | 4 | 0 | -4 | -3
COc1ccc2c3c([nH]c2c1)[C@H](CO)N(Cc1cc(F)ccc1F)CC31CN(C(=O)CN(C)C)C1 | 26* | · | 0 | · | 3
CC(C)(O)C#Cc1ccc([C@H]2[C@H](CO)N3CCCCN(C(=O)c4ccc(F)cc4)C[C@@H]23)cc1 | 21* | · | 0 | · | -3
CC(O)CN(CC(C)O)c1ccc2c(c1)Cc1cc([N+](=O)[O-])ccc1-2 (stereo not drawn) | 0 | -47 | 29* | -18 | 7

Bioassay records deposited in PubChem by Broad Institute.
